Source: ChEMBL document CHEMBL3045963, “Synthesis of nalidixic acid based hydrazones as novel pesticides” (2010)
In brackets after ≈: the same amount, converted by molar mass.

Legend:
Assay type in all cases: functional
Athelia rolfsii = assay: Fungicidal activity against Athelia rolfsii by poisoned food technique; conditions: Agroathelia rolfsii; read-out: ED50 (the source's name)
Fusarium oxysporum = assay: Fungicidal activity against Fusarium oxysporum by poisoned food technique; conditions: read-out: ED50 (the source's name)
Alternaria porri = assay: Fungicidal activity against Alternaria porri by poisoned food technique; conditions: read-out: ED50 (the source's name)
Macrophomina phaseolina = assay: Fungicidal activity against Rhizoctonia bataticola by poisoned food technique; conditions: read-out: ED50 (the source's name)
Spodoptera litura [1] = assay: Insecticidal activity against third-instar larval stage of prestarved Spodoptera litura in castor leaf assessed as mortality at 0.1% treated for 2 secs before larval infestation measured after 24 hr by feeding method
Procedure, shortened: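 Castor leaf is dipped 2 s in 0.1% compound solution, air-dried, and placed on moist filter paper in 9 cm Petri plates. Larvae starved 4 h beforehand are released singly, one per plate. Thirty replicates per treatment, solvent control. Mortality is scored after 24 h.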

Callosobruchus maculatus = assay: Insecticidal activity against adult Callosobruchus maculatus assessed as mortality at 0.1% at 27 +/-1 degC after 24 hr by contact based film residue method
Procedure, shortened: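 Lab-reared adults, 2-5 days old, exposed to a dry film: 1 mL of 0.1% compound solution in dichloromethane is swirled in a 90 mm Petri plate and dried 3-5 min. Ten adults per plate are held at 27 ± 1 °C and 70% RH. Mortality is scored at 24 h, with no response to touch counted as dead. Triplicates, solvent control, malathion reference.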

Rhizoctonia solani = assay: Fungicidal activity against Rhizoctonia solani by poisoned food technique; conditions: read-out: ED50 (the source's name)
Spodoptera litura [2] = assay: Insecticidal activity against third-instar larval stage of Spodoptera litura assessed as mortality at 0.1% applied topically on the ventral side of the larvae measured after 24 hr by contact method
Procedure, shortened: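 Field-collected larvae are reared in the lab at 27 ± 1 °C and 70% RH. Two microliters of a 0.1% dichloromethane solution is applied to the ventral side. Ten treated larvae are kept per glass bottle and fed fresh castor leaves. Mortality is recorded at 24 h. Triplicate, solvent control.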

Tribolium castaneum = assay: Insecticidal activity against adult Tribolium castaneum (red flour beetle) in compound pre-treated green gram grains assessed as mortality at 20 mg/kg after 48 hr by feeding based residue method; conditions: in Vigna radiata
Procedure, shortened: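 Green gram grains are treated with compound in dichloromethane (0.6 mg in 5 mL) at 20 mg active ingredient per kg grain (0.002%). Ten adults are released onto 10 g of treated grain in a plastic box. Mortality is recorded after 48 h. Triplicate, solvent-treated control.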

Structure (SMILES)	EC50 (Athelia rolfsii)	EC50 (Fusarium oxysporum)	EC50 (Alternaria porri)	EC50 (Macrophomina phaseolina)	mortality (Spodoptera litura [1])	mortality (Callosobruchus maculatus)	EC50 (Rhizoctonia solani)	mortality (Spodoptera litura [2])	mortality at 20 mg/kg (Tribolium castaneum)
CCn1cc(C(=O)N/N=C/c2cccc3ccccc23)c(=O)c2ccc(C)nc21	259 µg/mL (≈ 674 µM)	134 µg/mL (≈ 350 µM)	115 µg/mL (≈ 300 µM)	316 µg/mL (≈ 821 µM)	90%	0%	226 µg/mL (≈ 589 µM)	10%	–
CCn1cc(C(=O)NN=C2CCCCC2)c(=O)c2ccc(C)nc21	177 µg/mL (≈ 543 µM)	62.6 µg/mL (≈ 192 µM)	34.2 µg/mL (≈ 105 µM)	188 µg/mL (≈ 577 µM)	70%	0%	166 µg/mL (≈ 510 µM)	–	15%
CCn1cc(C(=O)NN=C2C3CC4CC(C3)CC2C4)c(=O)c2ccc(C)nc21	524 µg/mL (≈ 1380 µM)	258 µg/mL (≈ 683 µM)	133 µg/mL (≈ 351 µM)	638 µg/mL (≈ 1690 µM)	50%	0%	405 µg/mL (≈ 1070 µM)	10%	10%
C/C=C/C=N/NC(=O)c1cn(CC)c2nc(C)ccc2c1=O	204 µg/mL (≈ 683 µM)	95.4 µg/mL (≈ 320 µM)	89.8 µg/mL (≈ 301 µM)	324 µg/mL (≈ 1090 µM)	60%	0%	248 µg/mL (≈ 830 µM)	–	–
CCn1cc(C(=O)N/N=C/c2ccc(OC)cc2)c(=O)c2ccc(C)nc21	320 µg/mL (≈ 879 µM)	152 µg/mL (≈ 416 µM)	121 µg/mL (≈ 332 µM)	301 µg/mL (≈ 825 µM)	70%	70%	238 µg/mL (≈ 654 µM)	–	30%
CCn1cc(C(=O)N/N=C/c2ccccc2C)c(=O)c2ccc(C)nc21	346 µg/mL (≈ 993 µM)	129 µg/mL (≈ 369 µM)	109 µg/mL (≈ 313 µM)	533 µg/mL (≈ 1530 µM)	0%	10%	408 µg/mL (≈ 1170 µM)	–	–
CCn1cc(C(=O)N/N=C/c2cccc(C)c2)c(=O)c2ccc(C)nc21	298 µg/mL (≈ 854 µM)	103 µg/mL (≈ 296 µM)	66.9 µg/mL (≈ 192 µM)	322 µg/mL (≈ 924 µM)	80%	60%	301 µg/mL (≈ 865 µM)	–	–
CCn1cc(C(=O)N/N=C/c2ccc(C)cc2)c(=O)c2ccc(C)nc21	374 µg/mL (≈ 1070 µM)	195 µg/mL (≈ 560 µM)	87.3 µg/mL (≈ 251 µM)	378 µg/mL (≈ 1080 µM)	70%	20%	372 µg/mL (≈ 1070 µM)	10%	–
CCn1cc(C(=O)N/N=C/c2ccc(C(C)C)cc2)c(=O)c2ccc(C)nc21	464 µg/mL (≈ 1230 µM)	277 µg/mL (≈ 736 µM)	124 µg/mL (≈ 331 µM)	453 µg/mL (≈ 1200 µM)	10%	20%	252 µg/mL (≈ 671 µM)	–	–
CCn1cc(C(=O)N/N=C/c2ccc(Cl)cc2Cl)c(=O)c2ccc(C)nc21	541 µg/mL (≈ 1340 µM)	121 µg/mL (≈ 300 µM)	119 µg/mL (≈ 296 µM)	495 µg/mL (≈ 1230 µM)	100%	40%	354 µg/mL (≈ 877 µM)	–	–
CCn1cc(C(=O)N/N=C/c2c(Cl)cccc2Cl)c(=O)c2ccc(C)nc21	282 µg/mL (≈ 701 µM)	114 µg/mL (≈ 283 µM)	87.2 µg/mL (≈ 216 µM)	255 µg/mL (≈ 633 µM)	100%	30%	298 µg/mL (≈ 738 µM)	10%	–
CCn1cc(C(=O)N/N=C/c2ccc(O)cc2O)c(=O)c2ccc(C)nc21	397 µg/mL (≈ 1080 µM)	196 µg/mL (≈ 536 µM)	144 µg/mL (≈ 392 µM)	650 µg/mL (≈ 1770 µM)	40%	25%	342 µg/mL (≈ 932 µM)	–	–
CCn1cc(C(=O)N/N=C/c2ccc(OC)cc2OC)c(=O)c2ccc(C)nc21	375 µg/mL (≈ 950 µM)	176 µg/mL (≈ 447 µM)	131 µg/mL (≈ 332 µM)	382 µg/mL (≈ 969 µM)	100%	12%	188 µg/mL (≈ 477 µM)	10%	–
CCn1cc(C(=O)N/N=C/c2ccc(OC)c(OC)c2)c(=O)c2ccc(C)nc21	359 µg/mL (≈ 909 µM)	137 µg/mL (≈ 346 µM)	102 µg/mL (≈ 259 µM)	285 µg/mL (≈ 722 µM)	40%	10%	172 µg/mL (≈ 435 µM)	–	–
CCn1cc(C(=O)N/N=C/c2ccc(O)c(OC)c2)c(=O)c2ccc(C)nc21	460 µg/mL (≈ 1210 µM)	377 µg/mL (≈ 991 µM)	128 µg/mL (≈ 337 µM)	528 µg/mL (≈ 1390 µM)	100%	20%	317 µg/mL (≈ 833 µM)	20%	–
CCOc1cc(/C=N/NC(=O)c2cn(CC)c3nc(C)ccc3c2=O)ccc1O	384 µg/mL (≈ 974 µM)	185 µg/mL (≈ 469 µM)	92.1 µg/mL (≈ 234 µM)	400 µg/mL (≈ 1010 µM)	90%	22%	356 µg/mL (≈ 903 µM)	10%	–
CCn1cc(C(=O)N/N=C/c2cc(OC)c(OC)c(OC)c2)c(=O)c2ccc(C)nc21	186 µg/mL (≈ 438 µM)	102 µg/mL (≈ 241 µM)	79.4 µg/mL (≈ 187 µM)	201 µg/mL (≈ 474 µM)	90%	10%	174 µg/mL (≈ 409 µM)	10%	–
CCn1cc(C(=O)N/N=C/c2ccccn2)c(=O)c2ccc(C)nc21	198 µg/mL (≈ 590 µM)	79.1 µg/mL (≈ 236 µM)	77.3 µg/mL (≈ 230 µM)	372 µg/mL (≈ 1110 µM)	100%	10%	170 µg/mL (≈ 508 µM)	–	–
CCn1cc(C(=O)N/N=C/c2ccc(F)cc2)c(=O)c2ccc(C)nc21	220 µg/mL (≈ 624 µM)	79.9 µg/mL (≈ 227 µM)	64.8 µg/mL (≈ 184 µM)	244 µg/mL (≈ 692 µM)	50%	10%	234 µg/mL (≈ 665 µM)	–	–
CCn1cc(C(=O)N/N=C/c2cccc(Cl)c2)c(=O)c2ccc(C)nc21	439 µg/mL (≈ 1190 µM)	132 µg/mL (≈ 358 µM)	98.8 µg/mL (≈ 268 µM)	504 µg/mL (≈ 1370 µM)	90%	10%	394 µg/mL (≈ 1070 µM)	–	–
CCn1cc(C(=O)N/N=C/c2ccc(Cl)cc2)c(=O)c2ccc(C)nc21	438 µg/mL (≈ 1190 µM)	119 µg/mL (≈ 322 µM)	87.2 µg/mL (≈ 236 µM)	371 µg/mL (≈ 1000 µM)	40%	10%	308 µg/mL (≈ 834 µM)	–	–
CCn1cc(C(=O)N/N=C/c2cccc(Br)c2)c(=O)c2ccc(C)nc21	380 µg/mL (≈ 920 µM)	209 µg/mL (≈ 506 µM)	125 µg/mL (≈ 303 µM)	628 µg/mL (≈ 1520 µM)	20%	20%	439 µg/mL (≈ 1060 µM)	10%	–
CCn1cc(C(=O)N/N=C/c2cccc([N+](=O)[O-])c2)c(=O)c2ccc(C)nc21	287 µg/mL (≈ 756 µM)	212 µg/mL (≈ 559 µM)	89 µg/mL (≈ 235 µM)	272 µg/mL (≈ 716 µM)	80%	10%	245 µg/mL (≈ 645 µM)	–	–
CCn1cc(C(=O)N/N=C/c2ccc([N+](=O)[O-])cc2)c(=O)c2ccc(C)nc21	464 µg/mL (≈ 1220 µM)	125 µg/mL (≈ 330 µM)	70.1 µg/mL (≈ 185 µM)	575 µg/mL (≈ 1520 µM)	90%	10%	226 µg/mL (≈ 595 µM)	10%	–
CCn1cc(C(=O)N/N=C/c2ccc(O)cc2)c(=O)c2ccc(C)nc21	364 µg/mL (≈ 1040 µM)	181 µg/mL (≈ 517 µM)	146 µg/mL (≈ 416 µM)	308 µg/mL (≈ 878 µM)	70%	40%	330 µg/mL (≈ 943 µM)	10%	–
CCn1cc(C(=O)N/N=C/c2cccc(OC)c2)c(=O)c2ccc(C)nc21	242 µg/mL (≈ 665 µM)	63.1 µg/mL (≈ 173 µM)	57.6 µg/mL (≈ 158 µM)	210 µg/mL (≈ 575 µM)	10%	10%	157 µg/mL (≈ 432 µM)	–	–
CC1(C)C(C=C(Cl)Cl)C1C(=O)OC(C#N)c1cccc(Oc2ccccc2)c1 (stereo not drawn) [ALPHA-CYPERMETHRIN]	–	–	–	–	100%	–	–	–	–
CCCCC(O)(Cn1cncn1)c1ccc(Cl)cc1Cl (configuration not stated) [HEXACONAZOLE]	13 µg/mL (≈ 41.4 µM)	20.6 µg/mL (≈ 65.6 µM)	25.5 µg/mL (≈ 81.2 µM)	4.4 µg/mL (≈ 14 µM)	–	–	18.3 µg/mL (≈ 58.2 µM)	–	–
